Laboratory results from ChEMBL document CHEMBL1772977, “Synthesis and biological evaluation of novel 4-benzylpiperazine ligands for sigma-1 receptor imaging” (Bioorg Med Chem, 2011).

Experiments:
[1] = 1-Octanol-sodium phosphate buffer distribution coefficient, log D of the compound at pH 7.4; assay type: physicochemical
In short: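 Shake-flask partition of HPLC-purified radiotracer between 1-octanol and 0.05 mol/L sodium phosphate buffer pH 7.4, phases mutually pre-saturated (3 mL each). […] Octanol layer re-distributed until values were consistent. Triplicate, repeated three times.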

[2] = system: Blood; assay: Biodistribution in ICR mouse blood at 1 uCi, iv after 15 mins postinjection; assay type: ADME, organism-based; details: in vivo, 0.25 h
In short: (§1)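 Female ICR mice (18–22 g, n = 5) received HPLC-purified radiotracer by tail vein (0.1 mL). They were killed by cervical fracture at the stated times. Blood and organs were removed, weighed and gamma-counted. Uptake expressed as percent injected dose per gram of tissue (%ID/g), given as mean with SD.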

[3] = system: Blood; assay: Biodistribution in ICR mouse blood at 1 uCi, iv after 30 mins postinjection; assay type: ADME, organism-based; details: in vivo, 0.5 h; in short: as §1
[4] = system: Blood; assay: Biodistribution in ICR mouse blood at 1 uCi, iv after 60 mins postinjection; assay type: ADME, organism-based; details: in vivo, 1 h; in short: as §1
[5] = system: Blood; assay: Biodistribution in ICR mouse blood at 1 uCi, iv after 120 mins postinjection; assay type: ADME, organism-based; details: in vivo, 2 h; in short: as §1
[6] = system: Blood; assay: Biodistribution in ICR mouse blood at 1 uCi, iv after 240 mins postinjection; assay type: ADME, organism-based; details: in vivo, 4 h; in short: as §1
[7] = system: Brain; assay: Biodistribution in ICR mouse brain at 1 uCi, iv after 15 mins postinjection; assay type: ADME, organism-based; details: in vivo, 0.25 h; in short: as §1
[8] = system: Brain; assay: Biodistribution in ICR mouse brain at 1 uCi, iv after 30 mins postinjection; assay type: ADME, organism-based; details: in vivo, 0.5 h; in short: as §1
[9] = system: Brain; assay: Biodistribution in ICR mouse brain at 1 uCi, iv after 60 mins postinjection; assay type: ADME, organism-based; details: in vivo, 1 h; in short: as §1
[10] = system: Brain; assay: Biodistribution in ICR mouse brain at 1 uCi, iv after 120 mins postinjection; assay type: ADME, organism-based; details: in vivo, 2 h; in short: as §1
[11] = system: Brain; assay: Biodistribution in ICR mouse brain at 1 uCi, iv after 240 mins postinjection; assay type: ADME, organism-based; details: in vivo, 4 h; in short: as §1
[12] = system: Heart; assay: Biodistribution in ICR mouse heart at 1 uCi, iv after 15 mins postinjection; assay type: ADME, organism-based; details: in vivo, 0.25 h; in short: as §1
[13] = system: Heart; assay: Biodistribution in ICR mouse heart at 1 uCi, iv after 30 mins postinjection; assay type: ADME, organism-based; details: in vivo, 0.5 h; in short: as §1
[14] = system: Heart; assay: Biodistribution in ICR mouse heart at 1 uCi, iv after 60 mins postinjection; assay type: ADME, organism-based; details: in vivo, 1 h; in short: as §1
[15] = system: Heart; assay: Biodistribution in ICR mouse heart at 1 uCi, iv after 120 mins postinjection; assay type: ADME, organism-based; details: in vivo, 2 h; in short: as §1
[16] = system: Heart; assay: Biodistribution in ICR mouse heart at 1 uCi, iv after 240 mins postinjection; assay type: ADME, organism-based; details: in vivo, 4 h; in short: as §1
[17] = system: Liver; assay: Biodistribution in ICR mouse liver at 1 uCi, iv after 15 mins postinjection; assay type: ADME, organism-based; details: in vivo, 0.25 h; in short: as §1
[18] = system: Liver; assay: Biodistribution in ICR mouse liver at 1 uCi, iv after 30 mins postinjection; assay type: ADME, organism-based; details: in vivo, 0.5 h; in short: as §1
[19] = system: Liver; assay: Biodistribution in ICR mouse liver at 1 uCi, iv after 60 mins postinjection; assay type: ADME, organism-based; details: in vivo, 1 h; in short: as §1
[20] = system: Liver; assay: Biodistribution in ICR mouse liver at 1 uCi, iv after 120 mins postinjection; assay type: ADME, organism-based; details: in vivo, 2 h; in short: as §1
[21] = system: Liver; assay: Biodistribution in ICR mouse liver at 1 uCi, iv after 240 mins postinjection; assay type: ADME, organism-based; details: in vivo, 4 h; in short: as §1
[22] = system: Spleen; assay: Biodistribution in ICR mouse spleen at 1 uCi, iv after 15 mins postinjection; assay type: ADME, organism-based; details: in vivo, 0.25 h; in short: as §1
[23] = system: Spleen; assay: Biodistribution in ICR mouse spleen at 1 uCi, iv after 30 mins postinjection; assay type: ADME, organism-based; details: in vivo, 0.5 h; in short: as §1
[24] = system: Spleen; assay: Biodistribution in ICR mouse spleen at 1 uCi, iv after 60 mins postinjection; assay type: ADME, organism-based; details: in vivo, 1 h; in short: as §1
[25] = system: Spleen; assay: Biodistribution in ICR mouse spleen at 1 uCi, iv after 120 mins postinjection; assay type: ADME, organism-based; details: in vivo, 2 h; in short: as §1
[26] = system: Spleen; assay: Biodistribution in ICR mouse spleen at 1 uCi, iv after 240 mins postinjection; assay type: ADME, organism-based; details: in vivo, 4 h; in short: as §1
[27] = system: Lung; assay: Biodistribution in ICR mouse lung at 1 uCi, iv after 15 mins postinjection; assay type: ADME, organism-based; details: in vivo, 0.25 h; in short: as §1
[28] = system: Lung; assay: Biodistribution in ICR mouse lung at 1 uCi, iv after 30 mins postinjection; assay type: ADME, organism-based; details: in vivo, 0.5 h; in short: as §1

Work on `[125I]c1ccc(CN2CCN(Cc3ccc4c(c3)OCO4)CC2)cc1` yielded a logD [1] of 2.98, a Drug uptake [2] of 1.34 % ID/g and a Drug uptake [3] of 0.88 % ID/g. For the same compound, the Drug uptake [4] was 0.81 % ID/g, the Drug uptake [5] was 0.77 % ID/g and the Drug uptake [6] was 0.72 % ID/g. For the same compound, the Drug uptake [7] was 5.03 % ID/g, the Drug uptake [8] was 4.96 % ID/g and the Drug uptake [9] was 4.63 % ID/g. The Drug uptake [10] was 3.75 % ID/g, the Drug uptake [11] was 2.09 % ID/g and the Drug uptake [12] was 3.98 % ID/g. The Drug uptake [13] was 2.79 % ID/g, the Drug uptake [14] was 1.71 % ID/g and the Drug uptake [15] was 1.24 % ID/g. It also gave a Drug uptake [16] of 0.75 % ID/g, a Drug uptake [17] of 9 % ID/g and a Drug uptake [18] of 6.39 % ID/g. The Drug uptake [19] was 5.68 % ID/g, the Drug uptake [20] was 5.08 % ID/g and the Drug uptake [21] was 3.95 % ID/g. For the same compound, the Drug uptake [22] was 6.68 % ID/g, the Drug uptake [23] was 6.53 % ID/g and the Drug uptake [24] was 5.7 % ID/g. For the same compound, the Drug uptake [25] was 4.79 % ID/g, the Drug uptake [26] was 2.83 % ID/g and the Drug uptake [27] was 12.49 % ID/g. It also gave a Drug uptake [28] of 8.7 % ID/g.
